ChEMBL document CHEMBL4680238, “Novel octapeptide-DTX prodrugs targeting MMP-7 as effective agents for the treatment of colorectal cancer with lower systemic toxicity” (Eur J Med Chem, 2020)

Legend:
SW-620 = assay: Cytotoxicity against human SW-620 cells assessed as reduction in cell viability after 72 hrs by MTT assay; type: functional, cell-based; details: SW-620, 72 h
How it was run: (§1)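 Cells seeded at 5000/well and precultured 1 day. HCT116 grown in McCoy's 5A + 10% FBS; SW620 and HEK293 in DMEM + 10% FBS; CCD18Co in DMEM + 15% FBS. Compounds from 0.1 M DMSO stocks were tested at 10^-10 to 10^-4 mol/L in sixplicate: HCT116 and HEK293 for 48 h, SW620 and CCD18Co for 72 h, at 37 °C, 5% CO2. MTT (5 mg/mL) added for 4 h, then A570 read; IC50 estimated.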

HCT-116 [1] = assay: Cytotoxicity against human HCT-116 cells assessed as reduction in cell viability after 48 hrs by MTT assay; type: functional, cell-based; details: HCT-116, 48 h; how it was run: as §1
CCD-18Co = assay: Cytotoxicity against human CCD-18Co cells assessed as reduction in cell viability after 72 hrs by MTT assay; type: cell-based; how it was run: as §1
HEK293 = assay: Cytotoxicity against HEK293 cells assessed as reduction in cell viability after 48 hrs by MTT assay; type: cell-based; details: Homo sapiens, HEK293, 48 h; how it was run: as §1
HCT-116 [2] = assay: Antitumour activity against human HCT-116 cells xenografted in BALB/c nude mouse assessed as tumour growth inhibition at 5 mg/kg, ip administered once for every 7 days for 14 days relative to control; type: functional; details: HCT-116, ip, 336 h, time 14 day, read-out: TGI
How it was run: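 Male BALB/c nude mice received s.c. HCT116 cells (2 × 10^6 in 0.2 mL PBS). Once tumours reached 100-200 mm3, mice were randomized into groups of six. Dosing was ip, 0.1 mL/10 g, once every 7 days, in DMSO 0.5%/castor oil 5%/ethanol 5%/saline 89.5%; vehicle controls got solvent. Caliper volume V = L×W²×0.52 read every 2-3 days. Tumours excised and weighed on day 14.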

[3] = Toxicity in BALB/c nude mouse xenografted with human HCT-116 cells assessed as reduction in body weight at 5 mg/kg, ip administered once for every 7 days for 14 days relative to control; type: organism-based; design: scale not given: the % may be the effect or the level left; details: in vivo, 336 h, time 14 day
How it was run: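 HCT116 s.c. xenografts in male BALB/c nude mice, n = 6 per group. Dosing was ip once every 7 days for 2 weeks in DMSO/castor oil/ethanol/saline; vehicle controls got solvent. Body weight recorded every other day or every three days. Weight loss taken at day 14. Mean ± SD.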

[4] = Toxicity in BALB/c nude mouse xenografted with human HCT-116 cells assessed as necrosis in liver at 5 mg/kg, ip administered once for every 7 days for 14 days by H and E staining based assay; type: organism-based; details: in vivo, 336 h, time 14 day
How it was run: (§2)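 At the end of the 14-day ip xenograft study (HCT116, BALB/c nude), heart and liver were collected from vehicle and molar-equivalent dose groups. Tissues fixed in 10% formalin in PBS and stained with H&E. Liver examined at 400×, heart at 100×.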

[5] = Toxicity in BALB/c nude mouse xenografted with human HCT-116 cells assessed as disordered myocardial fiber in heart at 5 mg/kg, ip administered once for every 7 days for 14 days by H and E staining based assay; type: organism-based; details: in vivo, 336 h, time 14 day; how it was run: as §2
[6] = Toxicity in BALB/c nude mouse xenografted with human HCT-116 cells assessed as inflammatory cell invasion in heart at 5 mg/kg, ip administered once for every 7 days for 14 days by H and E staining based assay; type: organism-based; details: in vivo, 336 h, time 14 day; how it was run: as §2
[7] = Toxicity in BALB/c nude mouse xenografted with human HCT-116 cells assessed as concentrated nucleus in liver at 5 mg/kg, ip administered once for every 7 days for 14 days by H and E staining based assay; type: organism-based; details: in vivo, 336 h, time 14 day; how it was run: as §2
[8] = Toxicity in ip dosed Kunming mouse measured for 14 days; type: organism-based; details: in vivo, time 14 day
How it was run: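 Healthy Kunming mice of both sexes, 20 ± 2 g, randomised into 5 groups of 10 matched for weight and size. Compound given once intraperitoneally at 400, 300, 250 or 150 mg/kg in formulation solvent (0.5% DMSO, 5% castor oil, 5% ethanol, 89.5% saline), 0.1 mL per 10 g; vehicle controls received solvent. Deaths recorded daily for 14 days; LD50 by Bliss method.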

[9] = AUC (0 to t) in Sprague-Dawley rat at 5 mg/kg, iv measured up to 72 hrs by LC-MS/MS analysis; type: ADME, organism-based; design: route intravenous, dose 5 mg/kg, time <=72; details: in vivo
How it was run: (§3)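 Male SD rats (180-200 g), fasted 12 h with free water, n = 3 per group. Single tail-vein dose of 5 mg/kg in 0.5% DMSO/5% castor oil/5% ethanol/89.5% saline. Retro-orbital blood drawn 0.083-72 h with heparin. Plasma protein-precipitated with methanol containing paclitaxel internal standard, then analysed by LC-MS/MS. Parameters from non-compartmental analysis, mean ± SD. For the DTX group, parameters were calculated after converting dose to the molar equivalent of the prodrug.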

[10] = AUC (0 to infinity) in Sprague-Dawley rat at 5 mg/kg, iv measured up to 72 hrs by LC-MS/MS analysis; type: ADME, organism-based; design: route intravenous, dose 5 mg/kg, time <=72; details: in vivo, 72 h; how it was run: as §3
[11] = MRT (0 to infinity) in Sprague-Dawley rat at 5 mg/kg, iv measured up to 72 hrs by LC-MS/MS analysis; type: ADME, organism-based; details: in vivo; how it was run: as §3
[12] = Half life in Sprague-Dawley rat at 5 mg/kg, iv measured up to 72 hrs by LC-MS/MS analysis; type: ADME, organism-based; details: in vivo; how it was run: as §3
[13] = Apparent volume of distribution in Sprague-Dawley rat at 5 mg/kg, iv measured up to 72 hrs by LC-MS/MS analysis; type: ADME, organism-based; details: in vivo, read-out: Vz; how it was run: as §3
[14] = Apparent clearance in Sprague-Dawley rat at 5 mg/kg, iv measured up to 72 hrs by LC-MS/MS analysis; type: ADME, organism-based; details: in vivo, 5 mg/kg, 72 h; how it was run: as §3
[15] = Drug uptake in BALB/c nude mouse xenografted with human HCT-116 cells assessed as drug level in heart at 5 mg/kg, iv measured up to 24 hrs by LC-MS/MS analysis; type: ADME, organism-based; details: in vivo
How it was run: (§4)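 Male BALB/c nude mice bearing s.c. HCT116 tumours (200-300 mm3), 20 per group. Single tail-vein dose of 5 mg/kg. Five mice per group killed at 0.5, 4, 8 and 24 h and heart-perfused with PBS. Tissues homogenized in saline (4 µL/mg) and precipitated with methanol containing paclitaxel internal standard. Prodrug, released DTX and free DTX measured by LC-MS/MS.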

[16] = Drug uptake in BALB/c nude mouse xenografted with human HCT-116 cells assessed as drug level in liver at 5 mg/kg, iv measured up to 24 hrs by LC-MS/MS analysis; type: ADME, organism-based; details: in vivo; how it was run: as §4
[17] = Drug uptake in BALB/c nude mouse xenografted with human HCT-116 cells assessed as drug level in spleen at 5 mg/kg, iv measured up to 24 hrs by LC-MS/MS analysis; type: ADME, organism-based; details: in vivo; how it was run: as §4
[18] = Drug uptake in BALB/c nude mouse xenografted with human HCT-116 cells assessed as drug level in lung at 5 mg/kg, iv measured up to 24 hrs by LC-MS/MS analysis; type: ADME, organism-based; details: in vivo; how it was run: as §4
[19] = Drug uptake in BALB/c nude mouse xenografted with human HCT-116 cells assessed as drug level in kidney at 5 mg/kg, iv measured up to 24 hrs by LC-MS/MS analysis; type: ADME, organism-based; details: in vivo; how it was run: as §4
[20] = Drug uptake in BALB/c nude mouse xenografted with human HCT-116 cells assessed as drug level in tumour at 5 mg/kg, iv measured up to 24 hrs by LC-MS/MS analysis; type: ADME, organism-based, Neoplasm; details: in vivo; how it was run: as §4

## CC(=O)O[C@@]12CO[C@@H]1C[C@H](O)[C@@]1(C)C(=O)[C@H](O)C3=C(C)[C@@H](OC(=O)[C@H](O)[C@@H](NC(=O)OC(C)(C)C(F)(F)F)c4ccccc4)C[C@@](O)([C@@H](OC(=O)c4cccc(F)c4)[C@H]21)C3(C)C
SW-620
  IC50: 280 nM
HCT-116 [1]
  IC50: 0.1 nM
CCD-18Co
  IC50: 17100 nM
HEK293
  IC50: 360 nM
HCT-116 [2]
  inhibition in vivo at 5 mg/kg: 41.9%
[3]
  Activity: 9.5%
[4]
  Activity: Toxic
[5]
  Activity: Toxic
[6]
  Activity: Toxic

## CC(=O)O[C@@]12CO[C@@H]1C[C@H](O)[C@@]1(C)C(=O)[C@H](O)C3=C(C)[C@@H](OC(=O)[C@H](O)[C@@H](NC(=O)OC(C)(C)C)c4ccccc4)C[C@@](O)([C@@H](OC(=O)c4ccccc4)[C@H]21)C3(C)C [DOCETAXEL ANHYDROUS]
SW-620
  IC50: 20 nM
HCT-116 [1]
  IC50: 3.5 nM
CCD-18Co
  IC50: 117000 nM
HEK293
  IC50: 19700 nM
HCT-116 [2]
  inhibition in vivo at 5 mg/kg: 42.7%
[3]
  Activity: 13%
[7]
  Activity: Toxic
[5]
  Activity: Toxic
[6]
  Activity: Toxic
[8]
  LD50 at 336 h: 74.1 mg/kg
[9]
  AUC(0-t) at 72 h: 930 ng·h/mL
[10]
  AUC: 867 ng·h/mL
[11]
  MRT inf: 3.76 h
[12]
  half-life: 5.75 h
[13]
  Vd: 22.6 L/kg
[14]
  CL(app): 46 mL/min/kg
[15]
  Drug uptake: Active
[16]
  Drug uptake: Active
[17]
  Drug uptake: Active
[18]
  Drug uptake: Active
[19]
  Drug uptake: Active
[20]
  Drug uptake: Active
